What all share (type): binding
For test [1], the target named is T1, CBD brain homogenates (4R-tau aggregates) (Homo sapiens, UniProt P10636). Briefly: Competition. In short, it runs like this:
(§1)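 Post-mortem human brain homogenate in PBS pH 7.0, 100 μg tissue/mL final, with ~1 nM tritiated radioligand and unlabelled test compound at 0.1–1000 nM (0.25% DMSO final for non-Enamine compounds). Incubated 60 min at room temperature, then GF/B filtration, four PBS washes and scintillation counting. Full inhibition was taken as counts displaced by 1 μM unlabelled radioligand. Triplicates at each concentration.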

In test [2] the target is T2, PSP brain homogenates (4R-tau aggregates) (Homo sapiens, UniProt P10636). Put plainly: Competition. The essentials: as §1
Test [3] concerns the target T2, PSP brain homogenates (4R-tau aggregates). Briefly: Competition. In short, it runs like this:
as §1
The source holds these as a separate data set.

For test [4], the target named is T3, AD brain homogenates (mixed 3R/4R-tau) (Homo sapiens, UniProt P10636). Put plainly: Competition.
The target of test [5] is T3, AD brain homogenates (mixed 3R/4R-tau). Briefly: Competition. This is another data set of the same source.
The target in test [6] is aggregated amyloid-beta (Aβ) in AD tissue (Homo sapiens, UniProt P05067). Briefly: Competition. The essentials:
as §1

Test [7] concerns the target T1, CBD brain homogenates (4R-tau aggregates). Briefly: Competition. In short, it runs like this:
as §1
The source holds these as a separate data set.

Test [8] concerns the target T3, AD brain homogenates (mixed 3R/4R-tau). Put plainly: Competition. This is another data set of the same source.
In test [9] the target is T2, PSP brain homogenates (4R-tau aggregates). Put plainly: Competition. The essentials:
as §1
This is another data set of the same source.

The target is the same in test [10]. Briefly: Competition. The essentials:
as §1
This is another data set of the same source.

In test [11] the target is T3, AD brain homogenates (mixed 3R/4R-tau). Briefly: Competition. This is another data set of the same source.
Test [12] addresses T1, CBD brain homogenates (4R-tau aggregates). Briefly: Competition. In short, it runs like this:
as §1
The source holds these as a separate data set.

Test [13] addresses T3, AD brain homogenates (mixed 3R/4R-tau). Briefly: Single concentration. The settings on record: 300 nM unlabeled compound.
The target in test [14] is T2, PSP brain homogenates (4R-tau aggregates). Briefly: Single concentration. To be noted: 300 nM unlabeled compound. The essentials:
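A PSP homogenate (100 μg tissue/mL) was run with ~1 nM [3H]-ligand as in the Ki assay, with a single 300 nM test compound, 60 min at room temperature, then filtered and counted. 0% was specific binding with no competitor; 100% was nonspecific binding at 1 μM unlabelled radioligand. The % value is […] divided by the 0%−100% count difference, ×100. Run in triplicate.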

Molecules are shown by their SMILES. Like-named read-outs stand apart in the source and are kept apart here. Bounds are passed on as bounds.

T3 sequence (P10636 623-758 limits assumed): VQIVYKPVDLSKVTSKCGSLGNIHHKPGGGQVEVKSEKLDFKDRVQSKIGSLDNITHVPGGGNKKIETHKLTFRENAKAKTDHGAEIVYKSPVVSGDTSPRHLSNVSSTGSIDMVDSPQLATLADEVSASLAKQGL
T2 sequence (P10636 1-441 isoform P10636-8): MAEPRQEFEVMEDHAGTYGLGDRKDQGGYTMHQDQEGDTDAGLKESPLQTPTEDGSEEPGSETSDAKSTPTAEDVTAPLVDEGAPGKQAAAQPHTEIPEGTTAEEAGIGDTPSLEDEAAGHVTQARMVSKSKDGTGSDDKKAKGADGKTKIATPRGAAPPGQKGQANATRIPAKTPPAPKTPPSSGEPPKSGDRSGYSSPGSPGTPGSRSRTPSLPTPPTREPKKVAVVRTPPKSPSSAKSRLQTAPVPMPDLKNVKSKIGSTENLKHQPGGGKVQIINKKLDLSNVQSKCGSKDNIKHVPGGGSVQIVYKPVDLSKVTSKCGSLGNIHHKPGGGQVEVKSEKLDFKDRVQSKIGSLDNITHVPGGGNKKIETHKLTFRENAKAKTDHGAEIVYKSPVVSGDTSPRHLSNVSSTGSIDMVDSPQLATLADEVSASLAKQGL
T1 sequence (P10636 1-441 isoform P10636-8): as above
Chain of aggregated amyloid-beta (Aβ) in AD tissue (P05067 672-713): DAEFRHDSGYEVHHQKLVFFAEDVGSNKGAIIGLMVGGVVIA

`OCC1CCN(c2ccc(-c3cc4cc(O)ccc4[nH]3)c(F)n2)CC1` [CBD-2115, 2-(2-fluoro-6-(4-(hydroxymethyl)piperidin-1-yl)pyridin-3-yl)-1H-indol-5-ol]: the Ki is 2930 nM in [1]; 520 nM in test [2]; > 10000 nM in test [3]; 745 nM in test [4]; 7140 nM in [5].

For the compound `OC1CCN(c2ncc(-c3cc4ccc(F)cc4[nH]3)cn2)CC1` [Compound 1, 1-(5-(6-fluoro-1H-indol-2-yl)pyrimidin-2-yl)piperidin-4-ol], the Ki came out at 142 ± 5 nM in test [6]; 71 nM in test [7]; 270 nM in test [8]; 95 nM in [9]; 250 nM in test [10]; 80 nM in [11]. For the same compound, in test [12], the Ki is 210 nM.

Take `Oc1cccc2sc(-c3cnc(N4CCC(O)CC4)nc3)cc12` [Compound 6]: in test [13], the “inhibition of [^3H]1, AD tissue” value is listed as > 65%. The Ki in test [2] was 22 nM; in test [4] it was 12 nM. Moreover, the “inhibition of [^3H]1, PSP tissue” value in test [14] is on record as > 65%.

As for `O=C1CCN(c2ncc(-c3cc4ccccc4[nH]3)cn2)CCN1` [Compound 19], the Ki came to 22 nM in [2] and 21 nM in test [4].

Turning to `O[C@@H]1CCN(c2ccc(-c3cc4ccc(F)cc4[nH]3)cn2)C1` [Compound 20], the Ki in [2] and in [4] was 18 nM throughout.

On to `Fc1ccc2cc(-c3cnc(N4CCOCC4)nc3)[nH]c2c1` [Compound 21, 4-(5-(6-fluoro-1H-indol-2-yl)pyrimidin-2-yl)morpholine], for which the Ki was found to be 62 ± 3 nM in test [6]; 110 nM in test [7]; 270 nM in test [8]; 93 nM in test [9]; 270 nM in [10]; 100 nM in test [11]. The compound also registered an inhibitory constant (Ki) in test [12] of 230 nM.

On to `Nc1c(F)ccc2cnc(-n3ccc4ccncc43)cc12` [MK-6240], for which the Ki in test [2] is 315 nM; in [4], 96 nM.

In the case of `Fc1cc(-c2ccc3c(n2)[nH]c2ccncc23)ccn1` [PI-2620], the figures for the Ki in test [2] and in test [4] were 89 nM and 58 nM, respectively.

For `CNc1ccc(/C=C/C=C/c2nc3ccc(OCC(O)CF)cc3s2)cn1` (centres unmarked) [PM-PBB3, reference compound], the Ki in [8] was 7930 nM; in [10], > 10000 nM; in test [2] it was 18 nM; in [4] it was 15 nM; in test [12] it was 1540 nM.

In the case of `Fc1ccc(-c2ccc3c(c2)[nH]c2ccncc23)cn1` [Tauvid], the Ki in test [2] and in [4] was > 1000 nM in each case.

What is called Ki is a dissociation constant, usually derived from enzyme kinetics or from competition with a known ligand.

These data come from paper PMC10424182 (Journal of Medicinal Chemistry, 2023).
